Results gathered from unrelated publications.
Lines come from different studies, so protocols differ.
Target: Serine/threonine-protein kinase Sgk3 (SGK3, Homo sapiens, UniProt Q96BR1)
Residues used in one study (Q96BR1 1-496): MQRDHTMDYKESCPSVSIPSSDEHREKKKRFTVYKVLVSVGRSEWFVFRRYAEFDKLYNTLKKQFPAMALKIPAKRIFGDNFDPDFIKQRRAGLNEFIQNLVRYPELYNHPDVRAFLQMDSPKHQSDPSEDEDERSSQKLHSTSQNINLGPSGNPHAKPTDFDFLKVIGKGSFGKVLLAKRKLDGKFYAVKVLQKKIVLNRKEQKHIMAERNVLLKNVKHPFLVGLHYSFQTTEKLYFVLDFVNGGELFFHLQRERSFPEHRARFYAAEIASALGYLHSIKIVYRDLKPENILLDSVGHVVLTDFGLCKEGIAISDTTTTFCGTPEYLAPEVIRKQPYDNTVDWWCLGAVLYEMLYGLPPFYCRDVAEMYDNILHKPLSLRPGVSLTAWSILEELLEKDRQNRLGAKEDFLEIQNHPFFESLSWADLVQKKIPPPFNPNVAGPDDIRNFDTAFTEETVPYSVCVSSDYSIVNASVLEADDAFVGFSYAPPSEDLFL

| SMILES | test | conditions | remaining binding [%] |
| --- | --- | --- | --- |
| C[C@@H](c1ccc(-n2cnc3c(N)ncnc32)cc1)N1CCc2nn(C)c(Cc3ccccc3)c2C1=O | binding, competition with immobilised ligand | 0.1 µM | 93 |
| CN(c1nccc(-c2cnn3ncccc23)n1)C1CC1 | binding | 1 µM | 99 |
| FC(F)(F)Oc1cccc(-c2cnc3ccc(-c4ccncc4)nn23)c1 | binding, competition with immobilised ligand | 5 µM | 70 |
| N[C@H]1CCN(c2nccc(-c3cnn4ncccc34)n2)C1 | binding | 1 µM | 100 |
| Cc1noc([C@H]2C[C@@H](c3ccc(C(F)(F)F)cc3)CN(C(=O)N3CCS(=O)(=O)C3)C2)n1 | cell-free assay, competition with immobilised ligand | 1 µM | 100 |
| c1cnn2ncc(-c3ccnc(N4CCC45COC5)n3)c2c1 | binding | 1 µM | 71 |
| COc1cnc(Nc2cccc(S(N)(=O)=O)c2)nc1N1CCN(c2ccccc2)C(=O)C1 | binding, competition with immobilised ligand | 1 µM | 100 |
| O=C(NCCCN1CCOCC1)c1ccc(Nc2ncc(Cl)c(-c3ccc(Cl)s3)n2)cc1 | binding, competition with immobilised ligand | 1 µM | 45 |
| Cc1c(NC(=O)c2cc(C(N)=O)nc3cc(F)ccc23)c(C(F)(F)F)nn1Cc1ccc(C(C)(C)C)cc1 | cell-free assay, competition with immobilised ligand | 1 µM | 94 |
| CN(C)c1nccc(-c2cnn3ncccc23)n1 | binding | 1 µM | 100 |
| O=C(Nc1cnc(Oc2ccc(F)cc2)nc1)N1CCc2ncccc2[C@@H]1c1ccc(F)cc1 | cell-free assay, competition with immobilised ligand | 1 µM | 100 |
| O=C(Nc1c[nH]nc1C(=O)NC1CCNCC1)c1cc(F)cc(F)c1 | binding, competition with immobilised ligand | 1 µM | 100 |
| CN(C)c1nccc(-c2cnc3ncccn23)n1 | binding | 1 µM | 79 |
| C[C@@]1(Cc2ccc(C#N)cc2)C(=O)N(c2cc(Cl)cc(Cl)c2)c2ncc(C(=O)NC3(c4nc(C5CCC5)no4)CC3)n21 | cell-free assay, competition with immobilised ligand | 1 µM | 100 |
| C=CC(=O)N1CCC(C(=O)NCC(=O)N2CCN(c3nc(-c4cnc(N)nc4C(F)F)nc(N4CCOCC4)n3)CC2)CC1 | binding, competition with immobilised ligand | 1 µM | 100 |
| Cc1cnn2ncc(-c3ccnc(N(C)C)n3)c2c1 | binding | 1 µM | 100 |
| C[C@H](c1cccc(C#N)c1)n1cc(Cl)cc(C(N)=O)c1=N | cell-free assay, competition with immobilised ligand | 1 µM | 80 |
| O=C(NCCCN1CCOCC1)c1ccc(Nc2nccc(-c3cc4ccccc4s3)n2)cc1 | binding, competition with immobilised ligand | 1 µM | 29 |
| CCN1CCN(Cc2ccc(C(=O)Nc3ccc(C)c(Oc4ccc5c(c4)CC(=O)N5)c3)cc2C(F)(F)F)CC1 | binding, competition with immobilised ligand | 1 µM | 100 |
| O=C(c1ccc(Nc2ncc(Cl)c(-c3cc4ccccc4s3)n2)cc1)N1CCC(N2CCCC2)CC1 | binding, competition with immobilised ligand | 1 µM | 5.6 |
| CCC(=N\O)/C(C)=C/c1ccc(F)cc1 | cell-free assay, competition with immobilised ligand | 1 µM | 81 |
